Source: PubChem
Rows were chosen to be rich in hits. Some 2.3% of all compounds tested hit in one or more screens of this group.
FID counter – compounds displacing fluorescent DNA intercalator, primary screen, artefact control for HCV NS3 helicase inhibitor project, biochemical, FID fluorescence; DNA fluorescent intercalator displacement; inhibition, % at 7.9 µM; hit rate 0.17% among 290,000; in the data active = inhibition above about 37%;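 also: 0% = vehicle and 100% = reference compound; higher means more ethidium bromide displaced from hairpin DNA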
TRPC4 act – activators of mouse TRPC4 channel, primary screen, Fluo4 calcium, HEK293 TRPC4beta/mu-opioid cells. Short transient receptor potential channel 4 (Mus musculus), Q9QUQ5. Fluo4 calcium fluorescence; stronger effect = higher value. B-score at 10 µM. hit rate 0.49% among 310,000;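 active = B-score above 5 SD of library B-scores, and initial fluorescence ratio not above library mean plus 5 SD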;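 also: positive B-score marks a calcium rise read as TRPC4 activation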
Target sequence (Q9QUQ5 whole entry, looked up): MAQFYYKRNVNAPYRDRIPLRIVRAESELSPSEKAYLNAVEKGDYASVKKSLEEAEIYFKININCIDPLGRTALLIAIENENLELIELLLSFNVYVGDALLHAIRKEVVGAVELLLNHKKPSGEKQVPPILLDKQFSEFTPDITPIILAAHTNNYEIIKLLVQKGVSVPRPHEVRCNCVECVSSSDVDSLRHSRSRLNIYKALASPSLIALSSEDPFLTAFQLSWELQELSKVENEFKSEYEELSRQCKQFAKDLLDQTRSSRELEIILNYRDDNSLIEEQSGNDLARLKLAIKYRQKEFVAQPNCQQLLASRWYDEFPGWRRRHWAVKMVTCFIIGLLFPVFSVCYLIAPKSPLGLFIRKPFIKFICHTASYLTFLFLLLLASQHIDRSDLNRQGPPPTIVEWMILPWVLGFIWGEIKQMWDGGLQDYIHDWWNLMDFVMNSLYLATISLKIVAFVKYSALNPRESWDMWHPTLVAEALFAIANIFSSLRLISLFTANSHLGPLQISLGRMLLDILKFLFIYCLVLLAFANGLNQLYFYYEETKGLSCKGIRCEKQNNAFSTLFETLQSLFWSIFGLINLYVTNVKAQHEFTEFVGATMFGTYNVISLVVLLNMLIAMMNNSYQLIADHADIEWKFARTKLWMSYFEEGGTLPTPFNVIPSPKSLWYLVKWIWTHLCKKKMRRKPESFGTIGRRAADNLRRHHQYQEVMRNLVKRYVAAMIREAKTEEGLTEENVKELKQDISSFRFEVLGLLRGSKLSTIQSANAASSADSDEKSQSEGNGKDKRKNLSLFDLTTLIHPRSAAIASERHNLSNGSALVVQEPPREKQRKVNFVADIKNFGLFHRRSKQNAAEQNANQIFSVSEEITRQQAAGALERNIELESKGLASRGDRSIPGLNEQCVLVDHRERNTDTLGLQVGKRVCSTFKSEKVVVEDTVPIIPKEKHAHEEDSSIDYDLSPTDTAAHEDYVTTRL
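Material: TRPC4beta and mu-opioid receptor HEK293 stable cells | Incubation: 45 min room-temperature Fluo4 loading, 110 s read | Detection: Kinetic Fluo4 calcium fluorescence | Measure: Integrated baseline-normalised fluorescence ratio, converted to per-well B score | Benchmarks: Low control buffer alone, high control maximal DAMGO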
TRPC6 inhibitor – mouse TRPC6 channel inhibitors, primary screen, cell-based, HEK293, membrane potential dye; hit rate 1.1% among 310,000; Short transient receptor potential channel 6 (Mus musculus), Q61143; ACh-evoked depolarization; stronger effect = lower value; B-score at 10 µM;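 active = B-score under library mean minus 3 SD, initial fluorescence not abnormally high, positive integrated signal ratio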;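 also: B-score derived from integrated fluorescence ratio over the kinetic read; more negative B-score means stronger inhibition of depolarization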
TRPC4 inh – inhibitors of mouse TRPC4 channel, primary screen, Fluo4 calcium, HEK293 TRPC4beta/mu-opioid cells; Short transient receptor potential channel 4 (Mus musculus), Q9QUQ5; hit rate 0.39% among 300,000; DAMGO-evoked Fluo4 calcium flux; stronger effect = lower value; AID 2247, 2010; B-score at 10 µM;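 active = B-score over 3 SD under the library average, no early fluorescence shift, positive overall ratio signal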
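test system = HEK293 cells with stable TRPC4beta plus mu-opioid receptor expression | detection = Fluo4 Ca2+ flux fluorescence | read-out = integrated fluorescence ratio relative to baseline, converted to per-well B score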
TRPC6 act – mouse TRPC6 channel activators, primary screen, cell-based, HEK293, membrane potential dye; HEK293-TRPC6 membrane potential dye fluorescence; stronger effect = higher value; AID 2550, 2010; hit rate 0.13% among 310,000; B-score at 10 µM; Short transient receptor potential channel 6 (Mus musculus), Q61143;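 active = B-score of the integrated fluorescence ratio above library mean plus 3 SD, and starting fluorescence ratio within library mean plus 5 SD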;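 also: higher score means more depolarization so channel activation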
TRPC4 PAM – positive allosteric modulators of TRPC4, primary screen, cell-based, mouse TRPC4beta, HEK293 mu-opioid, Fluo-4 calcium. AID 2227, 2009. hit rate 0.42% among 310,000. B-score at 10 µM. Short transient receptor potential channel 4 (Mus musculus), Q9QUQ5. DAMGO EC20, Fluo-4 Ca2+ flux; stronger effect = higher value;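 active = B-score of calcium response area above 5 SD of library B-scores, with initial fluorescence ratio within 5 SD of library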;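 also: B-score of integrated fluorescence ratio over time as area under calcium response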
TRPC4 spec 2 – mouse TRPC4 off-target activity of TRPC6 inhibitors, second screen; HEK293 TRPC4/MOR, membrane potential dye fluorescence; channel activated by saturating DAMGO dose; AID 2776; inhibition, % at 10 µM; shares compounds with TRPC6 inhibitor; hit rate 42% among 920;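 active = compounds whose fluorescence signal differed from control wells by over 3 SD, either direction, in both duplicate plates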
TRPC4 spec – mouse TRPC4 modulation by TRPC6 hits, confirmation, selectivity assay for TRPC6 inhibitor project, cell-based, HEK293 TRPC4/mu-opioid, membrane potential dye. shares compounds with TRPC6 inhibitor. membrane potential fluorescence. activity change, negative = inhibition, % at 10 µM. hit rate 61% among 920. AID 2777, 2010;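 active = rise or fall in signal beyond 3 SD of buffer-only wells in both replicate plates, either sign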;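 also: integrated kinetic ratio of fluorescence range over baseline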
HEK293 MPD ctr 2-1 – nonspecific membrane potential effects, parental HEK293, confirmation, counter-screen for TRPC6 inhibitor project, cell-based, second counter screen; shares compounds with TRPC6 inhibitor; parental HEK293 membrane potential dye fluorescence; maximal acetylcholine challenge after compound addition; signal change vs control, % at 10 µM; hit rate 31% among 920; AID 2779, 2010;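 active = membrane potential signal moving either way by over 3 SD of the maximum-effect control, in both duplicate plates, meaning non-specific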
HEK293 MPD ctr-1 – membrane potential modulation in parental HEK293, confirmation, counter-screen for TRPC6 inhibitor project, cell-based; shares compounds with TRPC6 inhibitor; parental HEK293 membrane potential dye fluorescence; membrane potential signal change, % at 10 µM; hit rate 60% among 920;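 active = membrane potential signal shifting up or down by more than 3 SD of buffer-only wells, on both duplicate plates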
HEK293 MPD ctr-2 – parental HEK293 membrane potential modulation, confirmation, counter-screen for TRPC6 modulator project, cell-based | shares compounds with TRPC6 inhibitor | membrane potential dye fluorescence | membrane potential signal change, % at 10 µM | hit rate 51% among 2,400;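 active = membrane potential signal moves up or down beyond 5 SD from buffer-only wells, on both duplicate plates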
HEK293 MPD ctr 2-2 – parental HEK293 nonspecific activity of TRPC6 modulators, second screen. shares compounds with TRPC6 inhibitor. membrane potential dye fluorescence; after compound, maximal acetylcholine stimulation. inhibition, % at 10 µM. hit rate 14% among 2,400. AID 488926;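 active = membrane potential signal drops by more than 5 SD from the mean control signal, in both duplicate plates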;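 also: plate controls were acetylcholine ECmax control wells for no effect and buffer only wells for full effect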
TRPC4 ctr mod – TRPC4 modulation by TRPC6 hit compounds, confirmation, selectivity assay for TRPC6 modulator project, cell-based, HEK293 TRPC4/mu-opioid, membrane potential dye, mouse; percent change from control (negative = decrease, positive = increase), % at 10 µM; shares compounds with TRPC6 inhibitor; AID 488927, 2010; membrane potential fluorescence; hit rate 69% among 2,400;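 active = membrane potential signal moved up or down beyond 5 SD of buffer control wells, in both duplicate plates, actives on both sides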;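 also: plate controls were assay buffer wells for no effect and DAMGO maximal-effect wells for full effect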
TRPC4 ctr inh 2 – mouse TRPC4 off-target activity of TRPC6 modulators, second screen; inhibition, % at 10 µM; AID 488928; hit rate 55% among 2,400; HEK293 TRPC4/mu-opioid, membrane potential dye fluorescence; stimulated with maximal-effect DAMGO; shares compounds with TRPC6 inhibitor;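 active = drop in membrane potential signal beyond 5 SD of the control wells in both duplicate plates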;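 also: TRPC4 counter screen for TRPC6 hits run under conditions tuned for TRPC6 not TRPC4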
TRPC6 inh conf – mouse TRPC6 channel inhibitors, confirmation, HEK293 cells, membrane potential dye, duplicate. shares compounds with TRPC6 inhibitor. ACh-evoked depolarization. inhibition, % at 10 µM. hit rate 43% among 3,300. AID 488960, 2010;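 active = fluorescence ratio falls more than 5 SD below the full-stimulation control mean, in both duplicate runs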;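 also: integrated fluorescence ratio of peak minus minimum over baseline after agonist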
TRPC6 act confirm – mouse TRPC6 channel activators, confirmation, HEK293 cells, membrane potential dye, duplicate; shares compounds with TRPC6 inhibitor; HEK293-TRPC6 membrane potential dye fluorescence, FDSS; activation, % at 10 µM; hit rate 11% among 2,800; AID 488961, 2010;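 active = ratio signal rise beyond 5 SD above unstimulated control wells' mean, seen in both duplicate runs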;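 also: plate controls were buffer EC0 wells for no effect and acetylcholine ECmax response for full effect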
An asterisk follows results filed as active; i = inactive; . = no result shown.

SMILES	FID counter	TRPC4 act	TRPC6 inhibitor	TRPC4 inh	TRPC6 act	TRPC4 PAM	HEK293 MPD ctr-2	HEK293 MPD ctr 2-2	TRPC4 ctr mod	TRPC4 ctr inh 2	TRPC6 inh conf	TRPC6 act confirm	others
COc1ccc(OCC(=O)NC2CCCN(Cc3ccc(Cl)cc3)C2)cc1 (configuration not stated)	-10	i	-6.2*	i	i	15*	116%*	i	24%*	i	50%*	.
NS(=O)(=O)c1ccc(CCNS(=O)(=O)c2ccc3c(c2)NC(=O)CO3)cc1	-9	i	i	i	i	i	.	.	.	.	.	.
C/C(=N\NC(=O)c1cccnc1)c1cccc([N+](=O)[O-])c1	-7	i	i	i	i	i	.	.	.	.	.	.
Cc1cc(OCC(=O)N(Cc2ccco2)C2CCS(=O)(=O)C2)ccc1Cl (configuration not stated)	-26	i	i	i	i	i	.	.	.	.	.	.
COc1ccc(NC(=O)c2ccco2)c(NC(=O)c2ccc([N+](=O)[O-])cc2)c1	4	i	i	i	i	i	.	.	.	.	.	.
O=c1c2cccc3c2c(nn1CN1CCOCC1)-c1ccccc1-3	-3	i	i	i	i	i	.	.	.	.	.	.
CCc1cc(C(c2ccc(OC)c(OC)c2)N2CCOCC2)c(NC(=O)c2ccccc2)s1 (configuration not stated)	-10	i	i	i	i	i	.	.	.	.	.	.
Cc1cccn2c(=O)c3cc(C(=O)NCc4ccco4)c(=N)n(C(C)C)c3nc12	-13	i	-8.1*	i	i	i	.	.	.	.	i	i	TRPC4 spec 2=i;TRPC4 spec=-31%*;HEK293 MPD ctr 2-1=i;HEK293 MPD ctr-1=-446%*
CN1Cc2sc(NC(=S)NC(=O)c3ccccc3)c(C#N)c2CC1(C)C	15	i	-5.2*	i	21*	i	168%*	i	24%*	i	i	40%*
C=CCn1c(=N)n(CC(=O)c2ccc(Br)s2)c2ccccc21	13	i	-8*	i	i	i	.	.	.	.	65%*	i	TRPC4 spec 2=13%*;TRPC4 spec=17%*;HEK293 MPD ctr 2-1=i;HEK293 MPD ctr-1=i
Cc1cc(NCCCn2ccnc2)n2nc(-c3ccc(Cl)cc3)cc2n1	25	i	-11*	i	i	i	i	100%*	20%*	54%*	54%*	i
Cc1cccc(C)c1NC(=O)C(=O)NCC1CCCN1S(=O)(=O)c1ccccc1 (configuration not stated)	.	i	i	i	i	i	.	.	.	.	.	.
C=CCNCc1ccc(C(=O)NCCCCCCC)cc1[N+](=O)[O-]	.	i	-7*	.	i	i	.	.	.	.	i	i	TRPC4 spec 2=75%*;TRPC4 spec=-11%*;HEK293 MPD ctr 2-1=i;HEK293 MPD ctr-1=-160%*
CCN1CCN(c2ccc(S(=O)(=O)N3CCCCC3)cc2NC(=O)c2ccccc2)CC1	.	i	i	i	i	i	.	.	.	.	.	.
COc1ccc(S(=O)(=O)N2CCCCCC2)cc1C(=O)N(C)Cc1cccs1	.	i	i	i	i	i	.	.	.	.	.	.
Cc1ccc2nc3c(cc(C#N)c(=N)n3CCCN3CCOCC3)c(=O)n2c1	-1	.	.	.	.	.	.	.	.	.	.	.
CCOC(=O)c1ccc(NC(=O)CCc2ccc(CC)o2)cc1	-16	i	-12*	i	i	i	.	.	.	.	i	.	TRPC4 spec 2=i;TRPC4 spec=i;HEK293 MPD ctr 2-1=i;HEK293 MPD ctr-1=i
Clc1ccc(C[n+]2cc(-c3ccccc3)n3c2CCCCC3)c(Cl)c1	13	53*	-6*	-6*	i	i	160%*	i	84%*	92%*	54%*	.
c1ccc(-c2nc(-c3ccccn3)nc(-c3ccccn3)n2)nc1	-13	i	-6.7*	i	i	i	.	.	.	.	i	i	TRPC4 spec 2=i;TRPC4 spec=-19%*;HEK293 MPD ctr 2-1=4.0%*;HEK293 MPD ctr-1=-266%*
Cc1ccc(C)c(N2CCN(C(=O)c3ccc(CS(=O)(=O)c4ccccc4C)o3)CC2)c1	-20	i	-8.8*	i	i	i	.	.	.	.	i	i	TRPC4 spec 2=i;TRPC4 spec=i;HEK293 MPD ctr 2-1=i;HEK293 MPD ctr-1=i
COc1ccc(OCc2cc(C(=O)N(Cc3nccn3C)C(C)C)no2)c2ccccc12	7	i	i	i	i	i	.	.	.	.	.	.
COc1ccc(S(=O)(=O)Cc2ccc(C(=O)NCc3ccccc3OC)o2)cc1	-29	i	i	i	i	i	.	.	.	.	.	.
